Several values for one entry are separate records, joined by “and”; a condition that tells them apart may be missing. Identical values can stand only once. Entries after “also recorded” stand apart in the source; their conditions may differ.
Key:
[1] = system: healthy volunteers; assay: Safety and tolerability; type: in vivo, human
[2] = system: cardiac repolarization (QTc interval) in healthy volunteers; assay: Thorough QT study: ANCOVA of QTcF versus time-matched placebo; type: in vivo, human; details: for QTcF Difference (Glasdegib‐Placebo) (90%CI) / QTcF LS Mean: N = 35
[3] = system: human ether‐à‐go‐go‐related gene (hERG) potassium channels; details: human embryonic kidney 293 cells; cited from earlier work
[4] = Plasma glasdegib pharmacokinetics after single oral doses; type: in vivo, human; details: for AUCextrap / CL/F: fasted, n=35, arithmetic mean ± SD; for Cmax / half-life: human, plasma, po
In short: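 Healthy volunteers in a randomized, double-blind, 4-period crossover received single oral doses after an overnight fast (≥10 hours), with washout ≥6 days. Plasma was assayed by validated HPLC-MS/MS: calibration 3–3000 ng/mL with 1/concentration² weighting, LLOQ 3 ng/mL, samples stored at −70°C. Cmax, Tmax, AUClast, AUCinf, CL/F, apparent volume and terminal half-life were derived by noncompartmental analysis.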

[5] = system: cardiac repolarization (QTc interval) in healthy volunteers; assay: Exposure-response; type: in vivo, human
[6] = system: patients with advanced hematologic malignancies; details: cited from earlier work
[7] = patient population, cited from earlier work
[8] = moxifloxacin 400 mg single dose
[9] = glasdegib 150 mg single dose, 0.5 h postdose
[10] = glasdegib 150 mg single dose, 1 h postdose
[11] = glasdegib 150 mg single dose, 1.5 h postdose
[12] = glasdegib 150 mg single dose, 2 h postdose
[13] = glasdegib 150 mg single dose, 3 h postdose
[14] = glasdegib 150 mg single dose, 4 h postdose
[15] = glasdegib 150 mg single dose, 6 h postdose
[16] = glasdegib 150 mg single dose, 24 h postdose
[17] = glasdegib 300 mg single dose, 0.5 h postdose
[18] = glasdegib 300 mg single dose, 1 h postdose
[19] = glasdegib 300 mg single dose, 1.5 h postdose
[20] = glasdegib 300 mg single dose, 2 h postdose
[21] = glasdegib 300 mg single dose, 3 h postdose
[22] = glasdegib 300 mg single dose, 4 h postdose
[23] = glasdegib 300 mg single dose, 6 h postdose
[24] = glasdegib 300 mg single dose, 24 h postdose
[25] = glasdegib 150 mg single oral dose
[26] = glasdegib 300 mg single oral dose

COc1c(N2C[C@@H]3CCCN[C@@H]3C2)c(F)cc2c(=O)c(C(=O)O)cn(C3CC3)c12 [Moxifloxacin]
treatment‐emergent AEs (TEAEs), number [1, 8]: 27 | treatment‐related AEs (TRAEs), number [1, 8]: 23

CN1CC[C@@H](NC(=O)Nc2ccc(C#N)cc2)C[C@@H]1c1nc2ccccc2[nH]1 [Glasdegib]
highest 90%CI upper bound for the largest and placebo‐ and baseline‐adjusted QTcF change ([2]; glasdegib 150 mg (therapeutic plasma exposure), 4 hours postdose): 10.22 milliseconds | upper bound of the 2‐sided 90%CIs for all time‐matched least‐squares mean differences in QTcF between glasdegib and placebo ([2]; glasdegib 150 mg and 300 mg single doses): < 20 milliseconds | QTcF Difference (Glasdegib‐Placebo) (90%CI) [2, 9]: −0.09 (−2.28 to 2.09) Milliseconds | QTcF LS Mean [2, 9]: 406.43 Milliseconds | QTcF Difference (Glasdegib‐Placebo) (90%CI) [2, 10]: 2.07 (−0.11 to 4.25) Milliseconds | QTcF LS Mean [2, 10]: 407.86 Milliseconds | QTcF Difference (Glasdegib‐Placebo) (90%CI) [2, 11]: 5.17 (2.99‐7.35) Milliseconds | QTcF LS Mean [2, 11]: 410.08 Milliseconds | QTcF Difference (Glasdegib‐Placebo) (90%CI) [2, 12]: 5.98 (3.80‐8.16) Milliseconds | QTcF LS Mean [2, 12]: 410.58 Milliseconds | QTcF Difference (Glasdegib‐Placebo) (90%CI) [2, 13]: 7.76 (5.58‐9.95) Milliseconds | QTcF LS Mean [2, 13]: 412.06 Milliseconds | QTcF Difference (Glasdegib‐Placebo) (90%CI) [2, 14]: 8.03 (5.85‐10.22) Milliseconds | QTcF LS Mean [2, 14]: 413.23 Milliseconds | QTcF Difference (Glasdegib‐Placebo) (90%CI) [2, 15]: 5.11 (2.93‐7.29) Milliseconds | QTcF LS Mean [2, 15]: 407.38 Milliseconds | QTcF Difference (Glasdegib‐Placebo) (90%CI) [2, 16]: 5.92 (3.74‐8.10) Milliseconds | QTcF LS Mean [2, 16]: 410.98 Milliseconds | highest 90%CI upper bound for the largest, placebo‐ and baseline‐adjusted QTcF change ([2]; glasdegib 300 mg (supratherapeutic plasma exposure), 3 hours postdose): 15.61 milliseconds | QTcF Difference (Glasdegib‐Placebo) (90%CI) [2, 17]: 0.65 (−1.53 to 2.83) Milliseconds | QTcF LS Mean [2, 17]: 407.18 Milliseconds | QTcF Difference (Glasdegib‐Placebo) (90%CI) [2, 18]: 5.14 (2.96‐7.32) Milliseconds | QTcF LS Mean [2, 18]: 410.92 Milliseconds | QTcF Difference (Glasdegib‐Placebo) (90%CI) [2, 19]: 9.84 (7.66‐12.02) Milliseconds | QTcF LS Mean [2, 19]: 414.75 Milliseconds | QTcF Difference (Glasdegib‐Placebo) (90%CI) [2, 20]: 11.06 (8.88‐13.24) Milliseconds | QTcF LS Mean [2, 20]: 415.66 Milliseconds | QTcF Difference (Glasdegib‐Placebo) (90%CI) [2, 21]: 13.43 (11.25‐15.61) Milliseconds | QTcF LS Mean [2, 21]: 417.72 Milliseconds | QTcF Difference (Glasdegib‐Placebo) (90%CI) [2, 22]: 13.41 (11.23‐15.59) Milliseconds | QTcF LS Mean [2, 22]: 418.60 Milliseconds | QTcF Difference (Glasdegib‐Placebo) (90%CI) [2, 23]: 10.82 (8.64‐13.00) Milliseconds | QTcF LS Mean [2, 23]: 413.08 Milliseconds | QTcF Difference (Glasdegib‐Placebo) (90%CI) [2, 24]: 8.91 (6.73‐11.09) Milliseconds | QTcF LS Mean [2, 24]: 413.96 Milliseconds | hERG potassium channel inhibition (in words) [3]: inhibit the human ether‐à‐go‐go‐related gene (hERG) potassium channels in a concentration‐dependent manner | AUCextrap [4, 25]: 0.6660 ± 0.30% | CL/F [4, 25]: 10.37 ± 3.58 L/h | AUCextrap [4, 26]: 0.4113 ± 0.19% | CL/F [4, 26]: 10.09 ± 3.05 L/h | Cmax ([4]; 150 mg): 1120 ± 388 ng/mL | half-life ([4]; 150 mg): 15.8 ± 2.06 h | Cmax ([4]; 300 mg): 2300 ± 651 ng/mL | half-life ([4]; 300 mg): 15.5 ± 1.77 h | dose proportionality of geometric mean AUCinf and Cmax ([4]; single oral doses of 150 and 300 mg): increased proportionally with dose | PK/PD hysteresis (lag between plasma concentration and effect on QTc) ([5]; 150 and 300 mg single doses): No PK/PD hysteresis | mean slope estimate describing the ∆QTcF‐concentration relationship ([5]; LME model): 0.005 ms/ng/mL | effect on heart rate (change in RR interval, ∆RR versus concentration) ([5]; LME model of ∆RR versus glasdegib concentration): not to have a meaningful effect on heart rate; also recorded: relationship of negligible magnitude | Slope Estimate From Final Model, ∆QTcF per ng/mL (95%CI) ([5]; QTcF, LME model): 0.005 (0.004‐0.006) Milliseconds per ng/mL | Slope Estimate From Final Model, ∆QTcS per ng/mL (95%CI) ([5]; QTcS (study population-specific correction), LME model): 0.004 (0.003‐0.005) Milliseconds per ng/mL | Model‐Derived ∆∆QTcS (90%CI) ([5]; Supratherapeutic Steady‐State Cmax (2445 ng/mL)): 11.89 (10.14‐13.64) Milliseconds | Model‐Derived ∆∆QTcF (90%CI) ([5]; Supratherapeutic Steady‐State Cmax (2445 ng/mL), 200 mg once daily): 13.72 (11.95‐15.49) Milliseconds | Model‐Derived ∆∆QTcS (90%CI) ([5]; Therapeutic Steady‐State Cmax (1137 ng/mL)): 6.55 (5.68‐7.43) Milliseconds | Model‐Derived ∆∆QTcF (90%CI) ([5]; Therapeutic Steady‐State Cmax (1137 ng/mL), 100 mg once daily): 7.34 (6.46‐8.22) Milliseconds | Model‐Derived ∆∆QTcF (90%CI) ([5]; Therapeutic Steady‐State Cmax (1137 ng/mL), 100 mg once daily, listed as glasdegib): 7.3 Milliseconds and 7.34 Milliseconds | upper bound of the 90%CI of mean predicted ΔΔQTcF ([5]; mean therapeutic glasdegib Cmax): < 10 milliseconds | upper bound of the 90%CI of mean predicted ΔΔQTcF ([5]; supratherapeutic glasdegib Cmax (twice the therapeutic dose)): < 20 milliseconds | treatment‐emergent AEs (TEAEs), number ([1]; glasdegib 150 mg single dose): 25 | treatment‐related AEs (TRAEs), number ([1]; glasdegib 150 mg single dose): 20 | treatment‐emergent AEs (TEAEs), number ([1]; glasdegib 300 mg single dose): 26 | treatment‐related AEs (TRAEs), number ([1]; glasdegib 300 mg single dose): 20 | tolerability (in words) ([1]; single oral doses of 150 and 300 mg, healthy adult subjects): well tolerated | QTc experienced by some patients ([6]; multiple dosing at 400 mg and 600 mg once daily): > 500 milliseconds | maximum tolerated dose ([6]; single-agent, patients with advanced hematologic malignancies): 400 mg once daily | Therapeutic Steady‐State Cmax ([7]; 100 mg once daily): Therapeutic Steady‐State Cmax (1137 ng/mL) | Supratherapeutic Steady‐State Cmax ([7]; 200 mg once daily): Supratherapeutic Steady‐State Cmax (2445 ng/mL)

Reference: paper PMC7983888 (Clinical Pharmacology in Drug Development, 2020)
